Assay results: ChEMBL document CHEMBL4346737, “Synthesis and evaluation of tetrahydropyrazolopyridine inhibitors of anion exchange protein SLC26A4 (pendrin)” (Bioorg Med Chem Lett, 2019)

biological target: T1, Pendrin (Homo sapiens, UniProt O43511); test: Inhibition of human PDS stably expressed in FRT cells coexpressing EYFP-H148Q/I152L/F46L assessed as reduction in I-/Cl- exchange incubated for 10 mins by fluorescence based assay; assay type: cell-based
T1 sequence (O43511 whole entry): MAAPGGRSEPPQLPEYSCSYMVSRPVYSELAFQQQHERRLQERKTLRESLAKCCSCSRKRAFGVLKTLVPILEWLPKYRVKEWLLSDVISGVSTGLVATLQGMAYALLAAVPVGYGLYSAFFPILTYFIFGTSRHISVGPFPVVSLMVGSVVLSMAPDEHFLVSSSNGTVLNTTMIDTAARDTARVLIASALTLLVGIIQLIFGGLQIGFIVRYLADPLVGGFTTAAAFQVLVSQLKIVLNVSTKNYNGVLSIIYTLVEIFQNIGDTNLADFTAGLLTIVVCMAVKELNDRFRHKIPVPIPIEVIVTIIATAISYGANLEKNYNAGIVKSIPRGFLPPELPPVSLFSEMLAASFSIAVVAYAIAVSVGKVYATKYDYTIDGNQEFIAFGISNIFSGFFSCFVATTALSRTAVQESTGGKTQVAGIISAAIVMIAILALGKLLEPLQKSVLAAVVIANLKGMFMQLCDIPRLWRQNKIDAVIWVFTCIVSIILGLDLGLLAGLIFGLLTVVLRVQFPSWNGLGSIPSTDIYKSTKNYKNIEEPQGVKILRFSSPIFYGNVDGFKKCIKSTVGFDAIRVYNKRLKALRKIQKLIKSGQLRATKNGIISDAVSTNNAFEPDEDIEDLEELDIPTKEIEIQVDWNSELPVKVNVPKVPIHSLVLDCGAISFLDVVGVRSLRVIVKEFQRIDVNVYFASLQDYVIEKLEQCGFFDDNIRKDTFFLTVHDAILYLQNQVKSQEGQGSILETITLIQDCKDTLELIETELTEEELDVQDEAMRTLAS

IC50 | SMILES
7 µM | Cn1nc(COc2cccc(F)c2)c2c1CCN(C(=O)Nc1ccc(Cl)cc1)C2

biological target: T2, Pendrin (Mus musculus, UniProt Q9R155); test: Inhibition of mouse PDS stably expressed in FRT cells coexpressing EYFP-H148Q/I152L/F46L assessed as reduction in I-/Cl- exchange incubated for 10 mins by fluorescence based assay; assay type: cell-based
T2 sequence (Q9R155 whole entry): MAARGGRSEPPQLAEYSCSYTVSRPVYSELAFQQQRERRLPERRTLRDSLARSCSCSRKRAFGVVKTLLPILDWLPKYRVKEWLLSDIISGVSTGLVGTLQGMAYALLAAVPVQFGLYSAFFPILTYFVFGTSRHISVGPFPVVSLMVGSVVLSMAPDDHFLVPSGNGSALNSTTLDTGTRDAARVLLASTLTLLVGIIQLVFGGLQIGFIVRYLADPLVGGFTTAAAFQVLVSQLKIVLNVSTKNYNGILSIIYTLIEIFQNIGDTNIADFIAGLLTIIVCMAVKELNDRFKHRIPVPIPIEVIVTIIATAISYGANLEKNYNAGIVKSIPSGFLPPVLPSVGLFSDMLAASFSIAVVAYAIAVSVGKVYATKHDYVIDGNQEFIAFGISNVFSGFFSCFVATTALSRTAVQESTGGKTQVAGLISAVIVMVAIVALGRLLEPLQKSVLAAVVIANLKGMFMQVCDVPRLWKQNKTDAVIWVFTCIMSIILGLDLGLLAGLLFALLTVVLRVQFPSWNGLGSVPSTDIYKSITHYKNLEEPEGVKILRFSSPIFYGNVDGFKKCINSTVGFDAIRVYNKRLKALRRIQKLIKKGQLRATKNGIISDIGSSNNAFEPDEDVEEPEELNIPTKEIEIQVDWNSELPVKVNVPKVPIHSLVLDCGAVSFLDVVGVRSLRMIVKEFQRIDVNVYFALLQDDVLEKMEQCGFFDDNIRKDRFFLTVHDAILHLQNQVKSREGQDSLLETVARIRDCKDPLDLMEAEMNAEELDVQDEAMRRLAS
Method in brief: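 Fischer rat thyroid cells stably co-expressing murine pendrin and the halide-sensing YFP variant were used for Cl–/I– exchange. An I–-containing solution was added to the cells, and exchange was followed as the rate of fluorescence decrease. Inhibition was read as a slower decline in fluorescence.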

IC50 | SMILES
3.3 µM | Cn1nc(COc2cc(F)c(F)c(F)c2)c2c1CCN(C(=O)Nc1ccc(Cl)cc1)C2
> 10 µM | Cn1nc(COc2cc(F)cc(F)c2)c2c1CCN(S(=O)(=O)c1ccc(C(F)(F)F)cc1)C2
> 10 µM | Cn1nc(COc2cc(F)cc(F)c2)c2c1CCN(S(C)(=O)=O)C2
> 10 µM | CCN(CC)S(=O)(=O)N1CCc2c(c(COc3cc(F)cc(F)c3)nn2C)C1
> 10 µM | CCOC(=O)c1nn(C)c2c1CN(C(=O)Nc1ccc(Cl)cc1)CC2
4.6 µM | Cn1nc(COc2ccc(F)c(F)c2)c2c1CCN(C(=O)Nc1ccc(Cl)cc1)C2
3.1 µM | Cn1nc(COc2cc(F)cc(F)c2)c2c1CCN(C(=O)Nc1ccc(Cl)cc1)C2
> 10 µM | Cn1nc(COc2cc(F)cc(F)c2)c2c1CCN(S(=O)(=O)c1ccc(Cl)cc1)C2
> 10 µM | Cn1nc(COc2cc(F)cc(F)c2)c2c1CCN(C(=S)Nc1ccc(Cl)cc1)C2
3.3 µM | Cn1nc(COc2cc(F)cc(F)c2)c2c1CCN(C(=O)Nc1ccc(Br)cc1)C2
> 10 µM | Cn1nc(COc2cc(F)cc(F)c2)c2c1CCN(C(=S)NC1CCCCC1)C2
> 10 µM | Cn1nc(COc2cc(F)cc(F)c2)c2c1CCN(C(=O)NC(=O)c1ccccc1)C2
> 10 µM | CC(C)NC(=O)N1CCc2c(c(COc3cc(F)cc(F)c3)nn2C)C1
> 10 µM | CN(C)c1ccc(NC(=S)N2CCc3c(c(COc4cc(F)cc(F)c4)nn3C)C2)cc1
> 10 µM | Cn1nc(COc2cc(F)cc(F)c2)c2c1CCN(C(=O)NC1CCCCC1)C2
> 10 µM | Cn1nc(C(=O)O)c2c1CCN(C(=O)Nc1ccc(Cl)cc1)C2
